Measurements reported in PMC5797669 (Cellular signalling, 2016).
Where no end group is shown, it is not given here.

Key:
hY4R S^7.100/103A = hY4R S^7.100/103A (Homo sapiens, UniProt P50391, S369A/S372A); assay: TAMRA-hPP ligand uptake by fluorescence microscopy; type: cell-based; conditions: HEK293, 100 nM, 60 min, acidic wash pH 3.0, Mean ± S.E.M., n ≥ 4
Method in brief: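 HEK293 cells on slides at 70–80% confluence, transfected (Lipofectamine 2000) with 1 µg receptor plasmid. Next day, starved 30 min at 37 °C in Opti-MEM, optionally with Hoechst33342. […] Intracellular fluorescence quantified per cell, ≥10 cells per experiment.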

hY4R point mutants = assay: [^125I]-hPP cell surface binding assay; parameters: species or system human; conditions: all point mutants; HEK293; compared to WT (set to 100%)
Method in brief: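 EYFP-fused receptor constructs transiently expressed in HEK293: 7 µg receptor DNA per 6-well by Lipofectamine 2000. Cells re-seeded next day into poly-D-lysine-coated 48-well plates and grown to confluence. Specific [125I]-hPP binding of each mutant expressed relative to wild-type receptor specific binding.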

[1] = molecular target: hY4R deletion mutant Δ7.78, C-terminally fused to RLuc8 (human) (UniProt P50391); assay: FRET or BRET
[2] = molecular target: hY4R deletion mutant Δ7.93, C-terminally fused to RLuc8 (human) (UniProt P50391); assay: FRET or BRET
[3] = molecular target: hY4R deletion mutant Δ7.97, C-terminally fused to RLuc8 (human) (UniProt P50391); assay: FRET or BRET
[4] = molecular target: hY4R point mutant E^7.78/79/81A, C-terminally fused to RLuc8 (human) (UniProt P50391); assay: FRET or BRET
[5] = molecular target: hY4R point mutant S^7.100/103A, C-terminally fused to RLuc8 (human) (UniProt P50391); assay: FRET or BRET
[6] = molecular target: hY4R point mutant S^7.80/86A, C-terminally fused to RLuc8 (human) (UniProt P50391); assay: FRET or BRET
[7] = molecular target: hY4R point mutant S^7.93/96A, C-terminally fused to RLuc8 (human) (UniProt P50391); assay: FRET or BRET
[8] = molecular target: hY4R point mutant T^7.87/90A, C-terminally fused to RLuc8 (human) (UniProt P50391); assay: FRET or BRET
[9] = molecular target: N-terminally HA-tagged hY4R wild type fused to enhanced yellow fluorescent protein (human, UniProt P50391 1-375); assay: radioligand binding
N-terminally HA-tagged hY4R wild type fused to enhanced yellow fluorescent protein, sequence (P50391 whole entry, the tested form may be a part): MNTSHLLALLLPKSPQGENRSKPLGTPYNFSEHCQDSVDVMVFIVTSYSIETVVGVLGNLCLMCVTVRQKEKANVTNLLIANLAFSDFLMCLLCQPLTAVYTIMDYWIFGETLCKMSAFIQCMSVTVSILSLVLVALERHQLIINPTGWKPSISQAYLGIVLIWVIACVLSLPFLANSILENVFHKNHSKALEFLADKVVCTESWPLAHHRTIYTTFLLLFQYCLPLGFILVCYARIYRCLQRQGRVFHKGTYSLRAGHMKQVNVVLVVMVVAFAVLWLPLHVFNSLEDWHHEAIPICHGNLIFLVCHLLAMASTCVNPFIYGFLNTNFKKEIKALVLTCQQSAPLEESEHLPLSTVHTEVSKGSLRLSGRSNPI

hY4R S^7.100/103A, sequence (P50391 whole entry S369A/S372A): as the sequence (P50391 whole entry, the tested form may be a part) above, with S369A, S372A counted along it
hY4R point mutant E^7.78/79/81A, C-terminally fused to RLuc8 (human), sequence (P50391 whole entry, change not shown, the tested form may be a part): as the sequence (P50391 whole entry, the tested form may be a part) above
hY4R point mutant S^7.100/103A, C-terminally fused to RLuc8 (human), sequence (P50391 whole entry, change not shown, the tested form may be a part): as the sequence (P50391 whole entry, the tested form may be a part) above
hY4R point mutant T^7.87/90A, C-terminally fused to RLuc8 (human), sequence (P50391 whole entry, change not shown, the tested form may be a part): as the sequence (P50391 whole entry, the tested form may be a part) above
hY4R deletion mutant Δ7.97, C-terminally fused to RLuc8 (human), sequence (P50391 whole entry, stated change not applied, the tested form may be a part): as the sequence (P50391 whole entry, the tested form may be a part) above
hY4R deletion mutant Δ7.93, C-terminally fused to RLuc8 (human), sequence (P50391 whole entry, stated change not applied, the tested form may be a part): as the sequence (P50391 whole entry, the tested form may be a part) above
hY4R deletion mutant Δ7.78, C-terminally fused to RLuc8 (human), sequence (P50391 whole entry, stated change not applied, the tested form may be a part): as the sequence (P50391 whole entry, the tested form may be a part) above
hY4R point mutant S^7.93/96A, C-terminally fused to RLuc8 (human), sequence (P50391 whole entry, change not shown, the tested form may be a part): as the sequence (P50391 whole entry, the tested form may be a part) above
hY4R point mutant S^7.80/86A, C-terminally fused to RLuc8 (human), sequence (P50391 whole entry, change not shown, the tested form may be a part): as the sequence (P50391 whole entry, the tested form may be a part) above

## TAMRA-hPP: hPP-derivative that was N-terminally modified with a TAMRA fluorophore
hY4R S^7.100/103A
  TAMRA-hPP uptake (intracellular fluorescence): 78 ± 11%

## [^125I]-hPP: radioligand used in binding experiments
hY4R point mutants
  cell surface expression ([^125I]-hPP binding): > 78%

## Bovine arrestin-3 N-terminally fused to Venus (from UniProt P32120 1-420) (natural protein)
[1]
  arr-3 recruitment, maximum net BRET (% of WT): 1%
[2]
  arr-3 recruitment, maximum net BRET (% of WT): 174%
[3]
  arr-3 recruitment, maximum net BRET (% of WT): 186%
[4]
  arr-3 recruitment, maximum net BRET (% of WT): 25%
[5]
  arr-3 recruitment, maximum net BRET (% of WT): 95%
[6]
  arr-3 recruitment, maximum net BRET (% of WT): 33%
[7]
  arr-3 recruitment, maximum net BRET (% of WT): 49%
[8]
  arr-3 recruitment, maximum net BRET (% of WT): 51%

B1: [^125I]-labelled human pancreatic polypeptide (peptide, UniProt P01298 30-65, looked up)
peptide: APLEPVYPGDNATPEQMAQYAADLRRYINMLTRPRY-NH2
modifications: also: 125I label (position not given here)
[9]
  specific binding (% of WT): 100%
